Experimental data gathered from unrelated publications.
Protocols differ between the studies behind these lines.
Target: RAC-alpha serine/threonine-protein kinase (AKT1, Homo sapiens, UniProt P31749)

C1=C/COCc2cc(ccc2OCCN2CCCC2)Nc2nccc(n2)-c2cccc(c2)COC/1 gave a remaining binding of 100% (binding; 0.1 µM).
The remaining binding of COc1ccc2[nH]c3c4[nH]c5ccc(OC)cc5c4c4c(c3c2c1)C(=O)NC4=O is reported as 72% (binding; 1 µM).
With C=CC(=O)N1CCC([C@@H]2CCNc3c(C(N)=O)c(-c4ccc(Oc5ccccc5)cc4)nn32)CC1 the inhibition was 7% (enzyme activity; inhibitor; 1 µM).
The remaining signal of C#Cc1cnc(Nc2ccnc(CO)c2)nc1Nc1ccccc1S(C)(=O)=NC#N (stereo not shown) is reported as 100% (cell-free assay; 1 µM).
The remaining binding of N#Cc1ccc(NC(=O)Nc2ccccc2)cc1 is reported as 100% (cell-free assay; competition with immobilised ligand; 25 µM).
For COc1ccc2oc(-c3ccc4nc(N)oc4c3)c/c(=N\c3ccccc3NC(=O)CCN)c2c1, the remaining binding was 91% (binding; 1 µM).
CCCCC(=O)Nc1ccc(-c2ccc3ncn(CCC)c(=O)c3c2)cn1 gave a remaining binding of 100% (binding; competition with immobilised ligand; 0.5 µM).
Cc1cc(O)c(-c2ccc([C@@H](C)CN(C)C)cc2)c2c1[nH]c(=O)c1sccc12 gave an inhibition of -0.622% (enzyme activity; inhibitor; 0.1 µM).
Cc1ccc(NC(=O)c2ccnc(C(F)(F)F)c2)cc1-c1cc(OCCO)nc(N2CCOCC2)c1 gave a remaining binding of 99% (binding; 1 µM).
CO[C@@H]1[C@H](N(C)C(=O)c2ccccc2)C[C@H]2O[C@]1(C)n1c3ccccc3c3c4c(c5c6ccccc6n2c5c31)C(=O)NC4 has an inhibition of 7% (enzyme activity; inhibitor; 1 µM).
